Converted amounts (≈) assume the structure as drawn.
Assays:
[1] = molecular target: T1, Geranylgeranyl transferase type I (Homo sapiens, UniProt P49354+P53609); assay: In vitro inhibition against human Geranylgeranyl transferase type I catalyzed by incorporation of [3H]- GGPP (geranylgeranyl pyrophosphate) into biotinylated peptide corresponding to the c-terminus of human Ki-Ras; assay type: protein-complex assay
Outline: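 Human GGPTase-I transferred [3H]GGPP onto a biotinylated human Ki-Ras C-terminal peptide. Enzyme and inhibitor were preincubated 30 min with 5 mM ATP before reaction. Some values were instead run without preincubation. IC50 is the concentration halving incorporation.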

[2] = molecular target: T2, Protein farnesyltransferase (Homo sapiens, UniProt P49354+P49356); assay: In vitro inhibition against human Farnesyltransferase catalyzed by incorporation of [3H]- FPP into recombinant Ras-CVIM; assay type: protein-complex assay
[3] = molecular target: T2, Protein farnesyltransferase; assay: Concentration required to displace 50% of a radiolabeled farnesyltransferase inhibitor from FPTase in cultured Ha-Ras transformed RAT1 cells; assay type: functional, cell-based
Rat1 [4] = assay: Inhibition of colony formation in v-H-ras-transformed RAT1 cells; assay type: functional; settings: Rattus norvegicus
Outline: (§1)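 Anchorage-independent growth of ras-transformed RAT1 cells in soft agar, read as colony formation. Potency is reported as IC90 for blocking colonies.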

Rat1 [5] = assay: Inhibition of colony formation in K-ras-transformed RAT1 cells, ranges from 0.3-1; assay type: functional; settings: Rattus norvegicus; outline: as §1
Rat1 [6] = assay: Percent RAT1 cell survival at 10 uM assessed by MTT viability staining; assay type: functional; settings: Rattus norvegicus, read-out: Survival
[7] = molecular target: T1, Geranylgeranyl transferase type I; assay: Minimal concentration required to inhibit Rap 1a processing (prenylation) in PSN-1 cell; assay type: functional, cell-based

| Structure (SMILES) | IC50 [1] | IC50 [2] | IC50 [3] | IC90 (Rat1 [4]) | IC90 (Rat1 [5]) | viability at 10 µM (Rat1 [6]) | MIC [7] |
| --- | --- | --- | --- | --- | --- | --- | --- |
| N#Cc1ccc(Cn2cncc2CN2CCN(c3cccc(Cl)c3)C(=O)C2)cc1Oc1ccc2ccccc2c1 | 199 nM | 1 nM | 48 nM | – | – | – | – |
| O=C1CN(Cc2cncn2Cc2cccc(Oc3ccccc3)c2)CCN1c1ccc(C(F)(F)F)cc1 | 155 nM | 5770 nM | – | – | – | – | – |
| N#Cc1ccc(Cn2cncc2CN2CCN(c3cccc(Cl)c3)C(=O)C2)cc1Oc1ccccc1 | 22 nM | 7 nM | 110 nM | 300 nM | 1000 nM | 80% | 1 µM (≈ 0.498 µg/mL) |
| N#Cc1ccc(Cn2cncc2CN2CCN(c3cccc(Cl)c3)C(=O)C2)cc1Oc1cccc(Cl)c1 | 20 nM | 4 nM | 93 nM | – | – | – | – |
| N#Cc1ccc(Cn2cncc2CN2CCN(c3cccc(Cl)c3)C(=O)C2)cc1Oc1ccccc1Cl | 0.7 nM | 7 nM | 41 nM | – | – | – | 0.3 µM (≈ 0.16 µg/mL) |
| N#Cc1ccc(Cn2cncc2CN2CCN(c3cccc(Cl)c3)C(=O)C2)cc1Oc1cccc(OCCO)c1 | 1.3 nM | 2.5 nM | 8 nM | – | – | – | 3 µM (≈ 1.67 µg/mL) |
| N#Cc1ccc(Cn2cncc2CN2CCN(c3cccc(Cl)c3)C(=O)C2)cc1Sc1ccccc1 | 12 nM | 18 nM | 255 nM | – | – | – | – |
| O=C1CN(Cc2cncn2Cc2cccc(Oc3ccccc3)c2)CCN1c1cccc(Cl)c1 | 65 nM | – | – | – | – | – | – |
| N#Cc1ccc(Cn2cncc2CN2CCN(c3cccc(Cl)c3)C(=O)C2)cc1Oc1ccc(OCc2ccccc2)cc1 | 62 nM | 32 nM | 311 nM | – | – | – | – |
| N#Cc1ccc(Cn2cncc2CN2CCN(c3cccc(Cl)c3)C(=O)C2)cc1Oc1cccnc1 | 52 nM | 11 nM | 17 nM | – | – | – | 1 µM (≈ 0.499 µg/mL) |
| N#Cc1cc(Cn2cncc2CN2CCN(c3cccc(Cl)c3)C(=O)C2)ccc1Oc1ccccc1 | 809 nM | 9 nM | – | – | – | – | – |
| N#Cc1ccc(Cn2cncc2CN2CCN(c3cccc(Cl)c3)C(=O)C2)cc1 [L-778123 FREE BASE] | – | – | – | 100 nM | – | – | 1 µM (≈ 0.406 µg/mL) |
| N#Cc1ccc(Cn2cncc2CN2CCN(c3cccc(Cl)c3)C(=O)C2)cc1Oc1ccc(Cl)cc1 | 15 nM | 19 nM | 350 nM | – | – | – | – |
| O=C1CN(Cc2cncn2Cc2cccc(Oc3ccccc3)c2)CCN1c1ccc(Cl)cc1 | 136 nM | 670 nM | – | – | – | – | – |
| N#Cc1ccc(Cn2cncc2CN2CCN(c3cccc(Cl)c3)C(=O)C2)cc1Oc1ccc2c(c1)CCCC2 | 290 nM | 4 nM | – | – | – | – | – |

Reference: ChEMBL document CHEMBL1134715, “Aryloxy substituted N-arylpiperazinones as dual inhibitors of farnesyltransferase and geranylgeranyltransferase-I” (Bioorg Med Chem Lett, 2001)
